# SENP6 block – SENP6 protease inhibitors, primary screen, biochemical, luminescence, uHTS. Sentrin-specific protease 6 (Homo sapiens), Q9GZR1. Recombinant SENP6 catalytic domain, aminoluciferin luminescence. inhibition, % at 10 µM. 330,000 compounds, 1.8% hits. AID 2599, 2010;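 active = inhibition above about 50% at the single tested dose, limit read from the data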;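 note: plate controls were DMSO wells with enzyme for no effect and DMSO wells lacking enzyme for full effect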
# SENP8 block-1 – SENP8 protease inhibitors, primary screen, biochemical, luminescence; Sentrin-specific protease 8 (Homo sapiens), Q96LD8; purified SENP8, Z-RLRGG-aminoluciferin cleavage; inhibition, % at 10 µM; 330,000 compounds, 1.2% hits; AID 2540, 2010; in the data active = inhibition above about 50%
# Target sequence (Q96LD8 whole entry, looked up): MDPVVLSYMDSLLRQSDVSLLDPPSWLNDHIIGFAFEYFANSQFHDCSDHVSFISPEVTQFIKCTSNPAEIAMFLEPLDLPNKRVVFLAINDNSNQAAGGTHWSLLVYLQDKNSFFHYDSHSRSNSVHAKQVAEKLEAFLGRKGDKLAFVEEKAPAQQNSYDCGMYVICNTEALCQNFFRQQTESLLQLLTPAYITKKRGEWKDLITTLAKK
# SENP1 inh – human SENP1 catalytic domain inhibitors, primary screen, biochemical, FRET, uHTS; 360,000 compounds, 0.21% hits; recombinant SENP1 catalytic domain, CyPet-SUMO1-YPet FRET cleavage; inhibition, % at 10 µM; Sentrin-specific protease 1 (Homo sapiens), Q9P0U3;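 active = inhibition at least 30% at 10 µM, raw YFP signal under a set limit, fluorescence ratio 0.5 to 1.5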;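 note: 0% = enzyme with DMSO and 100% = no enzyme wells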
# Target sequence (Q9P0U3 419-644 limits assumed): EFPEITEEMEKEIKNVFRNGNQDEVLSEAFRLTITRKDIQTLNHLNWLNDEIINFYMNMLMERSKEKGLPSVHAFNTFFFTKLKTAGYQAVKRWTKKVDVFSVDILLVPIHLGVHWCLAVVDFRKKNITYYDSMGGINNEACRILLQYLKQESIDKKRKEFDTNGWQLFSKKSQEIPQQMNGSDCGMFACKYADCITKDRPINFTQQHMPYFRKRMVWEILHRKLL
#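 Assay system – human recombinant His6-tagged SENP1 catalytic domain enzyme · Input – SENP1 enzyme, 20 pM final · Buffer or medium – Tris pH 8 buffer plus EDTA, NaCl, BME, BSA, NP40, catalase · Schedule – 50 min reaction at room temperature · Technique – FRET read of cyan and yellow fluorescence · Control set – no-enzyme wells low, DMSO-plus-enzyme wells high control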
# HSP90 refold inh – HSP90 inhibitors, primary screen, cell lysate, luminescence. Heat shock protein HSP 90 (rabbit reticulocyte lysate; luciferase refolding). Rabbit reticulocyte lysate, luciferase refolding luminescence, 3 h. 290,000 compounds, 0.91% hits. inhibition, % at 5.6 µM. AID 1789, 2009;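 active = inhibition above the screen-wide mean plus 3 SD, computed separately per campaign, cut at about 16% in these data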;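 note: 0% = DMSO wells and 100% = 60 µM geldanamycin wells; inhibitors lower the luminescence because luciferase stays unfolded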
# SENP8 block-2 – human SENP8 protease inhibitors, primary screen, biochemical, fluorescence, Nedd8 protein substrate, uHTS. Sentrin-specific protease 8 (Homo sapiens), Q96LD8. recombinant SENP8. inhibition, % at 20 µM. 360,000 compounds, 0.64% hits. AID 602440, 2012; in the data active = inhibition mostly above about 40%, no sharp cut-off; inactive = mostly below about 27%
# SENP7 block – SENP7 protease inhibitors, primary screen, biochemical, luminescence, uHTS; Sentrin-specific protease 7 (Homo sapiens), Q9BQF6; recombinant SENP7, Z-RLRGG-aminoluciferin luminescence, 40 min; inhibition, % at 5 µM; 330,000 compounds, 1.5% hits; AID 434973, 2010;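 active = inhibition above about 50% at the single test dose, limit read from the data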;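 note: plate controls were DMSO with enzyme for no effect and no enzyme buffer wells for full effect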
# * marks the source's active call; other numbers are inactive results; i = inactive; . = not tested or not shown. Sampled rows, rich in hits. Any-hit rate of the full collection: about 2.9%.
SMILES,SENP6 block,SENP8 block-1,SENP1 inh,HSP90 refold inh,SENP8 block-2,SENP7 block
O=C(O)CSc1ccc(NC(=O)Nc2ccccc2F)cc1,-5.5,95.3*,2.6,1.9,15.0,98.5*
COc1ccc(Nc2cccc3ccccc23)cc1,28.7,3.5,22.2,.,i,22.7
CC1=NN(c2ccccc2)C(=O)/C1=C/c1ccc[nH]1,-21.7,-10.5,2.1,-4.5,46.5*,-6.8
O=C(O/N=C(\c1ccccc1)c1ccncc1)c1ccccc1Cl,-37.8,-12.8,3.0,4.9,7.2,-0.9
Cn1c(=O)n(C)c2cc(N3CCOCC3)c(NC(=O)c3cccc(Cl)c3)cc21,-1.5,-5.5,0.9,3.5,-2.0,-6.3
C/C(=N\NC(=O)c1ccc(Br)cc1)C1C(=O)c2ccccc2C1=O,97.2*,94.3*,1.7,-1.0,17.7,56.6*
Cc1nn(C)c(C)c1NC(=O)Nc1ccc(Cl)c(Cl)c1,14.8,-6.9,2.4,-3.8,24.4,1.9
Cc1cccc(N2CCN(C(=O)c3ccc(-n4cncn4)c([N+](=O)[O-])c3)CC2)c1C,-8.6,-2.4,-21.6,-2.5,4.8,0.4
O=C(/C=C/c1ccco1)Nc1ccc2c(c1)OCCO2,-14.3,37.7,-0.2,14.1,24.3,41.3
O=C(O)CCN1C(=O)/C(=C/c2ccc(-c3nc4ccccc4s3)o2)SC1=S,7.2,-4.6,-62.3,1.4,6.0,7.6
CCCOC(=O)CCCN1C(=O)/C(=C2\SC(=S)N(CCCC(=O)OCCC)C2=O)SC1=S,-3.2,3.1,1.9,-1.4,37.7*,-10.6
O=C(CSc1nnc(SCc2ccccc2)s1)N/N=C/c1ccc(C(=O)O)cc1,20.1,51.2*,-1.2,0.2,14.1,23.7
Cc1onc(-c2ccccc2Cl)c1C(=O)Nc1sc2c(c1C(N)=O)CCC(C)C2 (stereo not given),10.1,-0.7,-15.8,-2.5,-68.9,-4.4
O=C(CNC(=O)c1cccc(Cl)c1)N/N=C/C=C/c1ccccc1,-6.6,-7.6,0.6,-0.8,-0.9,2.6
O=C(/C=C/c1ccc(Cl)cc1Cl)NCc1ccncc1,-29.1,-15.0,1.7,3.8,7.1,-9.0
Cc1ccnc(NS(=O)(=O)c2ccc(NC(=O)c3snnc3C)cc2)n1,-11.1,0.3,-4.2,-0.7,9.3,5.3
C=C(C)C1CC=C(C)/C(=N\NC(=O)CNc2cccc3ccccc23)C1 (stereo not given),59.7*,42.5,-23.4,2.9,-369.1,12.2
CC1(C)O[C@@H]2[C@H](O1)[C@@H](CO)O[C@H]2n1ccc(=O)[nH]c1=O,0.7,-11.2,3.4,.,7.8,-13.0
O=C1Nc2ccccc2N2CCCC12 (stereo not given),68.3*,24.0,.,-0.7,.,12.8
COc1ccccc1N1CCN(C2=Nc3cccc4cccc2c34)CC1,1.8,-1.4,94.6*,3.4,28.3,-2.4
COc1cc(C(=O)NCC2CCCN2S(=O)(=O)c2cccs2)cc(OC)c1OC (stereo not given),-1.7,-3.7,-8.9,.,23.2,12.2
COc1cc(S(N)(=O)=O)c(OC)cc1N,-1.4,0.2,5.3,3.4,7.4,7.8
Cc1cccc(NC(=O)CSc2nc(=O)n(CCCN3CCOCC3)c3c2CCCC3)c1,-10.6,-0.6,0.8,.,7.1,2.7
CCOC(=O)c1cccc(NC(=O)Cn2c(CC(=O)N3CCCC3)nc3ccccc32)c1,76.4*,0.6,.,0.4,.,3.2
Cc1cccc(N=C/C(C(=O)C(F)(F)F)=C(\O)c2ccco2)c1,76.6*,28.3,-63.3,3.9,-135.3,83.3*
SMILES,SENP6 block,SENP8 block-1,SENP1 inh,HSP90 refold inh,SENP8 block-2,SENP7 block
CC1CCN(S(=O)(=O)c2ccc3c(c2)N(CC(=O)NCCCN2CCCCC2C)C(=O)CS3)CC1 (stereo not given),15.6,-0.2,-2.1,-7.2,16.3,4.4
O=C(Nc1ccc([N+](=O)[O-])cc1Cl)c1cc(Cl)ccc1O,98.9*,97.6*,3.0,.,11.9,99.6*
O=C(O)Cc1cn(Cc2ccc(F)cc2)c2ccccc12,0.0,1.9,1.4,0.2,0.6,3.6
CC(C(=O)NC(=O)NC1CCCCC1)N1CCN(c2ccc(O)cc2)CC1 (stereo not given),10.2,7.6,0.2,.,12.3,-0.9
Cc1ccc(CSc2nnc(SCC(=O)N/N=C/c3ccccc3OCC(=O)O)s2)cc1,87.9*,59.5*,-1.9,-6.8,18.5,22.5
COc1ccc(C(=O)Nc2ccc3ccccc3n2)cc1OC,11.9,-7.0,0.6,-3.3,-43.2,1.1
CCCCn1c(NC(=O)c2ccccc2)c(C#N)c2nc3ccccc3nc21,.,.,-20.7,48.6*,-278.4,.
Cc1cccc2nc(COc3ccc(-c4ccccc4)cc3)cn12,94.2*,91.9*,.,1.0,.,95.3*
Cn1cc(/C=C2\SC(=O)N(c3ccc(O)cc3)C2=O)c2ccccc21,63.7*,-11.3,-95.9,0.3,8.7,0.9
CN1C(=O)/C(=C/c2ccc(-c3ccccc3[N+](=O)[O-])o2)SC1=Nc1ccc(Cl)c(C(=O)O)c1,.,.,3.1,4.4,41.7*,.
CCCCC(=O)NC(c1ccc(N(C)C)cc1)c1ccc2cccnc2c1O (stereo not given),-7.0,2.5,1.6,19.1*,13.7,8.6
CCN(C(=O)CSc1nc2ccccc2n1C)C1CCS(=O)(=O)C1 (stereo not given),3.9,1.5,0.2,.,8.0,-5.0
O=C(NCCCN1CCN(c2ccccc2F)CC1)Nc1ccc(F)cc1,-6.0,-4.4,1.8,1.0,8.1,-4.2
Cc1cc(O)c2c(c1O)C(=O)[C@]13C(=C2O)C(=O)[C@@H]2[C@@H](O)[C@H]1[C@@H]1[C@H](O)[C@H]3C(=O)C3=C(O)c4c(O)cc(C)c(O)c4C(=O)[C@]312,39.8,35.4,-85.3,.,19.8*,8.8
COc1ccc(C(C#N)N2N=C(c3ccccc3)CC2c2ccccc2)cc1OC (stereo not given),28.4,-10.4,-39.6,-6.2,-8.3,73.0*
C=CCc1cccc2cc(C(=O)Nc3cccc(C(=O)O)c3)c(=O)oc12,54.6*,21.2,.,-3.3,.,24.8
COc1cc(/C=C2/C(=O)NN(c3cccc(C)c3)C2=O)cc([N+](=O)[O-])c1O,13.5,2.1,2.9,-4.2,48.4*,5.4
O=C(N/N=C/C(Br)=C/c1ccccc1)c1cccs1,62.2*,50.7*,2.1,-2.8,-3.1,37.6
COc1ccc(CCCc2nc3ccccc3[nH]2)cc1,10.6,-8.6,4.0,2.3,24.7,5.2
O=C(NCCc1ccc([N+](=O)[O-])cc1)c1ccccc1,-7.9,-2.3,2.7,4.3,-2.0,-5.1
